From ChEMBL document CHEMBL1759942, “Synthesis and biological activity of 2-(bis((1,3,4-oxadiazolyl/1,3,4-thiadiazolyl)methylthio)methylene)malononitriles” (2011)
Values after ≈ are worked out from the molar mass of the structure shown.

How the values were obtained:
Format in all cases: functional
[1] = Antioxidant activity against nitric oxide scavenging activity at 100 uM after 120 mins by spectrophotometric analysis at pH 7.4
Summary of the method: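 Nitric oxide scavenging: test compounds at 100 in dioxane/methanol were incubated at 25 °C for 120 min, with a solvent-only control. At intervals, 0.5 ml samples were mixed with an equal volume of Griess reagent (1% sulfanilamide, 0.1% N-naphthylethylenediamine dihydrochloride, 2% o-phosphoric acid). Absorbance of the azo chromophore was then measured.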

[2] = system: Radical scavenging activity; assay: Antioxidant activity against DPPH free radical scavenging activity at 100 uM after 20 mins by spectrophotometric analysis at pH 7.5
Summary of the method: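 DPPH assay: compound solutions at 100 were added to DPPH at 100 in dioxane/methanol and held at ambient temperature for 20 min. Absorbance was read at 517 nm, and the test–control difference was expressed as percent DPPH radical scavenging.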

Staphylococcus aureus [3] = assay: Antibacterial activity against Staphylococcus aureus assessed as zone of inhibition at 100 ug/ml after 24 hrs by disc diffusion method; details: read-out: DIZ
Summary of the method: (§1)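 Agar disc diffusion on nutrient agar plates pre-inoculated separately with each bacterium. Sterile 6 mm paper discs were moistened with compound solution in DMSO at 100 or 200 per disc and placed on the plates. Plates were incubated at 37 °C, and growth-inhibition zone diameter was measured after 24 h. Chloramphenicol served as the reference drug.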

Staphylococcus aureus [4] = assay: Antibacterial activity against Staphylococcus aureus assessed as zone of inhibition at 200 ug/ml after 24 hrs by disc diffusion method; details: read-out: DIZ; summary of the method: as §1
Bacillus subtilis [5] = assay: Antibacterial activity against Bacillus subtilis assessed as zone of inhibition at 100 ug/ml after 24 hrs by disc diffusion method; details: read-out: DIZ; summary of the method: as §1
Bacillus subtilis [6] = assay: Antibacterial activity against Bacillus subtilis assessed as zone of inhibition at 200 ug/ml after 24 hrs by disc diffusion method; details: read-out: DIZ; summary of the method: as §1
Klebsiella pneumoniae [7] = assay: Antibacterial activity against Klebsiella pneumoniae assessed as zone of inhibition at 200 ug/ml after 24 hrs by disc diffusion method; details: read-out: DIZ; summary of the method: as §1
Fusarium solani [8] = assay: Antifungal activity against Fusarium solani assessed as zone of inhibition at 100 ug/ml after 48 hrs by disc diffusion method; details: read-out: DIZ
Summary of the method: (§2)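 Fungi were grown on potato dextrose agar at 25 °C for 3 days, and spore suspensions were adjusted to 10⁶ spores/ml. In the disc diffusion test, inoculated plates received 6 mm paper discs moistened with compound in DMSO at 100 or 200 per disc. Plates were incubated at 37 °C, and inhibition zone diameter was read at 48 h. Ketoconazole was the standard.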

Fusarium solani [9] = assay: Antifungal activity against Fusarium solani assessed as zone of inhibition at 200 ug/ml after 48 hrs by disc diffusion method; details: read-out: DIZ; summary of the method: as §2
Curvularia lunata [10] = assay: Antifungal activity against Curvularia lunata assessed as zone of inhibition at 100 ug/ml after 48 hrs by disc diffusion method; details: read-out: DIZ; summary of the method: as §2
Curvularia lunata [11] = assay: Antifungal activity against Curvularia lunata assessed as zone of inhibition at 200 ug/ml after 48 hrs by disc diffusion method; details: read-out: DIZ; summary of the method: as §2
Aspergillus niger [12] = assay: Antifungal activity against Aspergillus niger assessed as zone of inhibition at 100 ug/ml after 48 hrs by disc diffusion method; details: read-out: DIZ; summary of the method: as §2
Aspergillus niger [13] = assay: Antifungal activity against Aspergillus niger assessed as zone of inhibition at 200 ug/ml after 48 hrs by disc diffusion method; details: read-out: DIZ; summary of the method: as §2
Escherichia coli [14] = assay: Antibacterial activity against Escherichia coli assessed as zone of inhibition at 100 ug/ml after 24 hrs by disc diffusion method; details: read-out: DIZ; summary of the method: as §1
Escherichia coli [15] = assay: Antibacterial activity against Escherichia coli assessed as zone of inhibition at 200 ug/ml after 24 hrs by disc diffusion method; details: read-out: DIZ; summary of the method: as §1
Klebsiella pneumoniae [16] = assay: Antibacterial activity against Klebsiella pneumoniae assessed as zone of inhibition at 100 ug/ml after 24 hrs by disc diffusion method; details: read-out: DIZ; summary of the method: as §1
Staphylococcus aureus [17] = assay: Antibacterial activity against Staphylococcus aureus after 24 hrs by microdilution method
Summary of the method: (§3)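 MIC by microdilution susceptibility testing in tubes. Incubation was at 36 °C for 24 h (bacteria) or 48 h (fungi). MIC was recorded as the lowest compound concentration giving no turbidity, i.e. no visible growth. Chloramphenicol was the antibacterial reference and ketoconazole the antifungal standard.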

Bacillus subtilis [18] = assay: Antibacterial activity against Bacillus subtilis after 24 hrs by microdilution method; summary of the method: as §3
Escherichia coli [19] = assay: Antibacterial activity against Escherichia coli after 24 hrs by microdilution method; summary of the method: as §3
Klebsiella pneumoniae [20] = assay: Antibacterial activity against Klebsiella pneumoniae after 24 hrs by microdilution method; summary of the method: as §3
Fusarium solani [21] = assay: Antifungal activity against Fusarium solani after 48 hrs by microdilution method; summary of the method: as §3
Curvularia lunata [22] = assay: Antifungal activity against Curvularia lunata after 48 hrs by microdilution method; summary of the method: as §3
Aspergillus niger [23] = assay: Antifungal activity against Aspergillus niger after 48 hrs by microdilution method; summary of the method: as §3

SMILES	inhibition [1]	inhibition [2]	zone of inhibition at 100 µg/mL (Staphylococcus aureus [3])	zone of inhibition at 200 µg/mL (Staphylococcus aureus [4])	zone of inhibition at 100 µg/mL (Bacillus subtilis [5])	zone of inhibition at 200 µg/mL (Bacillus subtilis [6])	zone of inhibition at 200 µg/mL (Klebsiella pneumoniae [7])	zone of inhibition at 100 µg/mL (Fusarium solani [8])	zone of inhibition at 200 µg/mL (Fusarium solani [9])	zone of inhibition at 100 µg/mL (Curvularia lunata [10])	zone of inhibition at 200 µg/mL (Curvularia lunata [11])	zone of inhibition at 100 µg/mL (Aspergillus niger [12])	zone of inhibition at 200 µg/mL (Aspergillus niger [13])	zone of inhibition at 100 µg/mL (Escherichia coli [14])	zone of inhibition at 200 µg/mL (Escherichia coli [15])	zone of inhibition at 100 µg/mL (Klebsiella pneumoniae [16])	MIC (Staphylococcus aureus [17])	MIC (Bacillus subtilis [18])	MIC (Escherichia coli [19])	MIC (Klebsiella pneumoniae [20])	also measured
O=C1O[C@H]([C@@H](O)CO)C(O)=C1O	94.9%	95.3%	–	–	–	–	–	–	–	–	–	–	–	–	–	–	–	–	–	–	–
Cc1ccc(-c2nnc(CSC(SCc3nnc(-c4ccc(C)cc4)o3)=C(C#N)C#N)o2)cc1	54.3%	52.5%	10 mm	13 mm	10 mm	12 mm	11 mm	15 mm	17 mm	13 mm	14 mm	10 mm	11 mm	–	–	–	–	–	–	–	–
N#CC(C#N)=C(SCc1nnc(-c2ccc(Cl)cc2)o1)SCc1nnc(-c2ccc(Cl)cc2)o1	72.5%	73.7%	16 mm	20 mm	13 mm	16 mm	12 mm	20 mm	22 mm	16 mm	19 mm	14 mm	17 mm	8 mm	11 mm	8 mm	–	–	–	–	–
O=C(N[C@H](CO)[C@H](O)c1ccc([N+](=O)[O-])cc1)C(Cl)Cl [CHLORAMPHENICOL]	–	–	35 mm	39 mm	38 mm	41 mm	45 mm	–	–	–	–	–	–	40 mm	44 mm	42 mm	6.25 µg/mL (≈ 19.3 µM)	6.25 µg/mL (≈ 19.3 µM)	6.25 µg/mL (≈ 19.3 µM)	12.5 µg/mL (≈ 38.7 µM)	–
N#CC(C#N)=C(SCc1nnc(-c2ccccc2)s1)SCc1nnc(-c2ccccc2)s1	25.8%	26.3%	24 mm	26 mm	23 mm	27 mm	24 mm	25 mm	28 mm	26 mm	28 mm	21 mm	24 mm	21 mm	24 mm	23 mm	200 µg/mL (≈ 408 µM)	100 µg/mL (≈ 204 µM)	200 µg/mL (≈ 408 µM)	200 µg/mL (≈ 408 µM)	MIC (Fusarium solani [21]): 100 µg/mL (≈ 204 µM); MIC (Curvularia lunata [22]): 100 µg/mL (≈ 204 µM); MIC (Aspergillus niger [23]): 100 µg/mL (≈ 204 µM)
CC(=O)N1CCN(c2ccc(OCC3COC(Cn4ccnc4)(c4ccc(Cl)cc4Cl)O3)cc2)CC1 (stereo not given) [KETOCONAZOLE]	–	–	–	–	–	–	–	38 mm	42 mm	41 mm	44 mm	36 mm	39 mm	–	–	–	–	–	–	–	MIC (Fusarium solani [21]): 12.5 µg/mL (≈ 23.5 µM); MIC (Curvularia lunata [22]): 6.25 µg/mL (≈ 11.8 µM); MIC (Aspergillus niger [23]): 6.25 µg/mL (≈ 11.8 µM)
CCOC(=O)CSC(SCC(=O)OCC)=C(C#N)C#N	45.8%	46.3%	10 mm	14 mm	12 mm	14 mm	8 mm	13 mm	15 mm	12 mm	15 mm	9 mm	12 mm	7 mm	9 mm	–	–	–	–	–	–
N#CC(C#N)=C(SCc1nnc(-c2ccc(Cl)cc2)s1)SCc1nnc(-c2ccc(Cl)cc2)s1	29.4%	30.2%	32 mm	35 mm	30 mm	32 mm	25 mm	30 mm	32 mm	32 mm	34 mm	26 mm	29 mm	25 mm	26 mm	23 mm	100 µg/mL (≈ 179 µM)	50 µg/mL (≈ 89.4 µM)	200 µg/mL (≈ 357 µM)	200 µg/mL (≈ 357 µM)	MIC (Fusarium solani [21]): 50 µg/mL (≈ 89.4 µM); MIC (Curvularia lunata [22]): 50 µg/mL (≈ 89.4 µM); MIC (Aspergillus niger [23]): 100 µg/mL (≈ 179 µM)
Cc1ccc(-c2nnc(CSC(SCc3nnc(-c4ccc(C)cc4)s3)=C(C#N)C#N)s2)cc1	22.3%	21.6%	19 mm	25 mm	19 mm	24 mm	22 mm	23 mm	25 mm	25 mm	26 mm	18 mm	21 mm	17 mm	24 mm	18 mm	–	–	–	–	–
N#CC(C#N)=C(SCc1nnc(-c2ccccc2)o1)SCc1nnc(-c2ccccc2)o1	65.4%	63.5%	12 mm	14 mm	12 mm	16 mm	12 mm	18 mm	21 mm	15 mm	17 mm	12 mm	14 mm	8 mm	10 mm	9 mm	–	–	–	–	–
